Measured values as given in publication PMC4512239 (Clinical cancer research : an official journal of the …, 2015).

Tests used:
m-TORC1/2 = conditions: ATP competitive m-TORC1/2 inhibitor; cited from earlier work
p-4EBP1 = p-4EBP1 immunohistochemistry in pre- and post-treatment tumor biopsies; format: in vivo, human; conditions: 50 mg BD, post-treatment vs pre-treatment, mean H score
In short: (§1)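 Paired tumor biopsies taken before treatment and on days 8-15 of continuous oral twice-daily dosing, in a subset of expansion-cohort patients with advanced solid tumors. Patients fasted (water allowed) 2 h before and 1 h after each dose. Markers were scored by immunohistochemistry on post-treatment versus pre-treatment samples.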

MCF7 xenograft models = assay: MCF7 xenograft growth inhibition; format: in vivo
p-4EBP1 in PBMNCs = assay: p-4EBP1 in peripheral blood mononuclear cells by flow cytometry; format: in vivo, human
p-S6 = p-S6 immunohistochemistry in pre- and post-treatment tumor biopsies; format: in vivo, human; conditions: 50 mg BD, post-treatment vs pre-treatment, mean H score
In short: as §1

SUVmax of tumors = assay: FDG PET scans at baseline and day 8; format: in vivo, human; conditions: Part B, 50 mg BD, paired FDG PET scans
[1] = clinical plasma pharmacokinetics; format: in vivo, human; conditions: for AUC / Cmax / half-life: human, plasma
advanced solid tumors = assay: disease response by RECIST 1.1; format: in vivo, human; conditions: one each with ovarian and endometrial cancer
[2] = [14C]-AZD2014 metabolism and excretion after a single dose in rats; format: in vivo
p-AKT = p-AKT immunohistochemistry in pre- and post-treatment tumor biopsies; format: in vivo, human; conditions: 50 mg BD
In short: as §1

For `CNC(=O)c1cccc(-c2ccc3c(N4CCOC[C@@H]4C)nc(N4CCOC[C@@H]4C)nc3n2)c1` [AZD2014], the IC50 (m-TORC1/2) is given as 2.81 nM, the “paired biopsy samples with a reduction of p-4EBP1 levels” value (p-4EBP1) is given as 3/7 and the “total growth inhibition (TGI)” value (MCF7 xenograft models; 4500 nM.h free weekly AUC) is given as greater than 70%. For the same molecule, the “total growth inhibition (TGI)” value (MCF7 xenograft models; 17000 nM.h free weekly AUC) was no less than 100%, the “mean % change from baseline in p-4EBP1” value (p-4EBP1 in PBMNCs; 50 mg, 24 hours (12 hours after the 2nd BD dose)) was −21% and the “mean % change from baseline in p-4EBP1” value (p-4EBP1 in PBMNCs; single 50 mg dose, 6-8 hours) was roughly −41%. For the same molecule, the “evaluable paired biopsy samples with a reduction of p-S6 levels” value (p-S6) was 8/8, the “patients attaining a partial response (30% reduction in SUVmax)” value (SUVmax of tumors) was 3/11 and the “patients with a reduction of SUVmax” value (SUVmax of tumors) was 8/11. For the same molecule, the “free weekly AUC, average” value ([1]; 50mg BD solution, converted from total exposure with MW and 5.47% free) was 11.05 µM·h, the “Cmin SS, Gmean” value ([1]; 50 mg BD, n=27) was 169.5 ng/mL and the “Cmin SS, range” value ([1]; 50 mg BD, n=27) was 0 to 2120 ng/mL. For the same molecule, the “dose proportionality of Geomean exposure (AUC and Cmax)” value ([1]; 25 to 100 mg) was “increased greater than proportionally with increasing dose”, the AUC ([1]; oral, 25 mg, AUC, Gmean, Single dose, N=6) was 1640 ng·h/mL and the AUC ([1]; oral, 25 mg, AUC, Range, Single dose, N=6) was 883 to 2730 ng·h/mL. For the same molecule, the AUC ([1]; oral, 25 mg, AUCss, Gmean, Steady state, 25 mg BD, N=6) was 2980 ng·h/mL, the AUC ([1]; oral, 25 mg, AUCss, Range, Steady state, 25 mg BD, N=6) was 1000 to 6560 ng·h/mL and the Cmax ([1]; oral, 25 mg, Cmax ss, Gmean, Steady state, 25 mg BD, N=6) was 747 ng/mL. It also gave a Cmax ([1]; oral, 25 mg, Cmax ss, Range, Steady state, 25 mg BD, N=6) of 227 to 1450 ng/mL, a Cmax ([1]; oral, 25 mg, Cmax, Gmean, Single dose, N=6) of 435 ng/mL and a Cmax ([1]; oral, 25 mg, Cmax, Range, Single dose, N=6) of 221 to 681 ng/mL. For the same molecule, the half-life ([1]; oral, 25 mg, t½, Mean, Single dose, N=6) was 2.96 h, the half-life ([1]; oral, 25 mg, t½, Range, Single dose, N=6) was 0.88 to 6.71 h and the half-life ([1]; oral, 25 mg, t½, ss, Mean, Steady state, 25 mg BD, N=6) was 2.89 h. It also gave a half-life ([1]; oral, 25 mg, t½, ss, Range, Steady state, 25 mg BD, N=6) of 1.34 to 4.06 h, an AUC ([1]; oral, 50 mg, AUC, Gmean, Single dose, N=27) of 4020 ng·h/mL and an AUC ([1]; oral, 50 mg, AUC, Range, Single dose, N=27) of 453 to 12600 ng·h/mL. It also gave an AUC ([1]; oral, 50 mg, AUCss, Gmean, Steady state, 50 mg BD, N=37) of 6690 ng·h/mL, an AUC ([1]; oral, 50 mg, AUCss, Range, Steady state, 50 mg BD, N=37) of 1280 to 47800 ng·h/mL and a Cmax ([1]; oral, 50 mg, Cmax ss, Gmean, Steady state, 50 mg BD, N=37) of 1660 ng/mL. The Cmax ([1]; oral, 50 mg, Cmax ss, Range, Steady state, 50 mg BD, N=37) was 657 to 6410 ng/mL, the Cmax ([1]; oral, 50 mg, Cmax, Gmean, Single dose, N=27) was 1150 ng/mL and the Cmax ([1]; oral, 50 mg, Cmax, Range, Single dose, N=27) was 234 to 2840 ng/mL. For the same molecule, the half-life ([1]; oral, 50 mg, t½, Mean, Single dose, N=27) was 2.48 h, the half-life ([1]; oral, 50 mg, t½, Range, Single dose, N=27) was 0.9 to 8.04 h and the half-life ([1]; oral, 50 mg, t½, ss, Mean, Steady state, 50 mg BD, N=37) was 3.01 h. For the same molecule, the half-life ([1]; oral, 50 mg, t½, ss, Range, Steady state, 50 mg BD, N=37) was 1.18 to 4.8 h, the AUC ([1]; oral, 70 mg, AUC, Gmean, Single dose, N=5) was 8970 ng·h/mL and the AUC ([1]; oral, 70 mg, AUC, Range, Single dose, N=5) was 6010 to 14200 ng·h/mL. For the same molecule, the AUC ([1]; oral, 70 mg, AUCss, Range, Steady state, 70 mg BD, N=2) was 7500 to 22500 ng·h/mL, the Cmax ([1]; oral, 70 mg, Cmax ss, Range, Steady state, 70 mg BD, N=2) was 1500 to 3870 ng/mL and the Cmax ([1]; oral, 70 mg, Cmax, Gmean, Single dose, N=5) was 2380 ng/mL. It also gave a Cmax ([1]; oral, 70 mg, Cmax, Range, Single dose, N=5) of 1440 to 3690 ng/mL, a half-life ([1]; oral, 70 mg, t½, Mean, Single dose, N=5) of 3.11 h and a half-life ([1]; oral, 70 mg, t½, Range, Single dose, N=5) of 1.35 to 5.98 h. It also gave a half-life ([1]; oral, 70 mg, t½, ss, Range, Steady state, 70 mg BD, N=2) of 3.63 to 4.23 h, an AUC ([1]; oral, 100 mg, AUC, Gmean, Single dose, N=4) of 9670 ng·h/mL and an AUC ([1]; oral, 100 mg, AUC, Range, Single dose, N=4) of 4770 to 16100 ng·h/mL. The Cmax ([1]; oral, 100 mg, Cmax, Gmean, Single dose, N=4) was 2790 ng/mL, the Cmax ([1]; oral, 100 mg, Cmax, Range, Single dose, N=4) was 1410 to 5050 ng/mL and the half-life ([1]; oral, 100 mg, t½, Mean, Single dose, N=4) was 3.23 h. The half-life ([1]; oral, 100 mg, t½, Range, Single dose, N=4) was 0.82 to 6.49 h, the half-life ([1]; po, terminal elimination half-life, patients) was roughly 3 h and the “patients with prolonged stable disease on treatment for more than one year” value (advanced solid tumors) was “two patients”. The “faecal excretion, % of dosed radioactivity” value [2] was roughly 85%, the “urinary excretion, % of dosed radioactivity” value [2] was “approximately 2%” and the “induction of phosphorylation of AKT in post-treatment biopsies” value (p-AKT) was “no instances of induction of phosphorylation of AKT were seen”. The “paired biopsy samples with a reduction of p-AKT levels” value (p-AKT; post-treatment vs pre-treatment, mean H score) was 3/4.
